Common to all, as to type: functional
In test [1] the test system is Mycobacterium kansasii. As to the kind of experiment: Antimycobacterial activity against Mycobacterium kansasii 6509/96 after 21 days by microdilution method. As to conditions: 6509/96, 504 h. A digest of the protocol:
(§1)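 Clinical isolate that, unlike the standard strain, is not isoniazid-resistant. Tested by dilution micromethod in Šula semisynthetic medium, with compounds added in DMSO at final 1000 down to 0.25 µmol/L in twofold steps. Löwenstein-Jensen plate used as inoculum sterility and growth control. Incubated at 37 °C and read at 14 and 21 days. MIC is the lowest concentration inhibiting growth.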

Test [2] relates to Mycobacterium avium. Kind of test: Antimycobacterial activity against Mycobacterium avium CNCTC My 330/88 after 14 days by microdilution method. As to conditions: CNCTC My 330/88, 336 h. A digest of the protocol:
(§2)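 Strains from the Czech National Collection of Type Cultures, tested by dilution micromethod in Šula semisynthetic medium. Incubated at 37 °C and read at 14 and 21 days. MIC is the lowest concentration inhibiting growth.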

Test [3] relates to Mycobacterium kansasii. Kind of test: Antimycobacterial activity against Mycobacterium kansasii 6509/96 after 14 days by microdilution method. As to conditions: 6509/96, 336 h. Summed up: as §1
For test [4], the system named is Mycobacterium kansasii. Kind of test: Antimycobacterial activity against Mycobacterium kansasii CNCTC My 235/80 after 14 days by microdilution method. As to conditions: CNCTC My 235/80, 336 h. Summed up:
as §2

For test [5], the system named is Mycobacterium tuberculosis. Kind of test: Antimycobacterial activity against Mycobacterium tuberculosis CNCTC My 331/88 after 21 days by microdilution method. The following applies: CNCTC My 331/88, 504 h. A digest of the protocol: as §2
In test [6] the test system is Mycobacterium kansasii. Kind of test: Antimycobacterial activity against Mycobacterium kansasii CNCTC My 235/80 after 21 days by microdilution method. The following applies: CNCTC My 235/80, 504 h. A digest of the protocol:
as §2

In test [7] the test system is Mycobacterium avium. Kind of test: Antimycobacterial activity against Mycobacterium avium CNCTC My 330/88 after 21 days by microdilution method. The following applies: CNCTC My 330/88, 504 h. A digest of the protocol: as §2
The subject of test [8] is Mycobacterium tuberculosis. As to the kind of experiment: Antimycobacterial activity against Mycobacterium tuberculosis CNCTC My 331/88 after 14 days by microdilution method. As to conditions: CNCTC My 331/88, 336 h. Summed up:
as §2

Converted amounts (≈) assume the structure as drawn.

`CCC(C)c1ccc(-n2c(=O)oc3ccc(Br)cc3c2=O)cc1` (stereo not given): the MIC with Mycobacterium kansasii [1] turned out to be 16 µM (≈ 5.99 µg/mL); against Mycobacterium avium [2] it was 16 µM (≈ 5.99 µg/mL); against Mycobacterium kansasii [3], 8 µM (≈ 2.99 µg/mL); against Mycobacterium kansasii [4] it was 8 µM (≈ 2.99 µg/mL); in test [5], 8 µM (≈ 2.99 µg/mL); in the test with Mycobacterium kansasii [6], 8 µM (≈ 2.99 µg/mL). For the same compound, the values for the MIC (with Mycobacterium avium [7]; in test [8]) were 32 µM (≈ 12 µg/mL) and 4 µM (≈ 1.5 µg/mL), respectively.

With `CCC(C)c1ccc(-n2c(=O)oc3ccc(Cl)cc3c2=O)cc1` (stereo not given), the MIC came out at 16 µM (≈ 5.28 µg/mL) against Mycobacterium kansasii [1]; 32 µM (≈ 10.6 µg/mL) in the test with Mycobacterium avium [2]; 16 µM (≈ 5.28 µg/mL) with Mycobacterium kansasii [3]; 16 µM (≈ 5.28 µg/mL) against Mycobacterium kansasii [4]; 8 µM (≈ 2.64 µg/mL) in test [5]; 16 µM (≈ 5.28 µg/mL) against Mycobacterium kansasii [6]. Further, the MIC with Mycobacterium avium [7] is 32 µM (≈ 10.6 µg/mL); in test [8] it was 4 µM (≈ 1.32 µg/mL).

With `CCC(C)c1ccc(-n2c(=O)oc3cc(Cl)ccc3c2=O)cc1` (stereo not given), the MIC in the test on Mycobacterium kansasii [1] came to 8 µM (≈ 2.64 µg/mL); with Mycobacterium avium [2], 8 µM (≈ 2.64 µg/mL); in the test with Mycobacterium kansasii [3], 8 µM (≈ 2.64 µg/mL); against Mycobacterium kansasii [4], 8 µM (≈ 2.64 µg/mL); in test [5], 4 µM (≈ 1.32 µg/mL); with Mycobacterium kansasii [6] it was 8 µM (≈ 2.64 µg/mL). The MIC turned out to be 8 µM (≈ 2.64 µg/mL) in the test with Mycobacterium avium [7] and 4 µM (≈ 1.32 µg/mL) in test [8].

Consider `CC(C)(C)c1ccc(-n2c(=O)oc3cc(Cl)ccc3c2=O)cc1`, for which the MIC is 8 µM (≈ 2.64 µg/mL) against Mycobacterium kansasii [1]; 4 µM (≈ 1.32 µg/mL) against Mycobacterium avium [2]; 8 µM (≈ 2.64 µg/mL) against Mycobacterium kansasii [3]; 8 µM (≈ 2.64 µg/mL) with Mycobacterium kansasii [4]; 4 µM (≈ 1.32 µg/mL) in test [5]; 16 µM (≈ 5.28 µg/mL) against Mycobacterium kansasii [6]. Also, the MIC is 8 µM (≈ 2.64 µg/mL) in the test on Mycobacterium avium [7] and 4 µM (≈ 1.32 µg/mL) in test [8].

Regarding `NNC(=O)c1ccncc1` [ISONIAZID], the MIC was 8 µM (≈ 1.1 µg/mL) with Mycobacterium kansasii [1]; more than 250 µM with Mycobacterium avium [2]; 8 µM (≈ 1.1 µg/mL) against Mycobacterium kansasii [3]; more than 250 µM against Mycobacterium kansasii [4]; 0.5 µM (≈ 0.0686 µg/mL) in test [5]; more than 250 µM in the test with Mycobacterium kansasii [6]. The MIC with Mycobacterium avium [7] is more than 250 µM; in test [8], 0.5 µM (≈ 0.0686 µg/mL).

The values above are taken from ChEMBL document CHEMBL1287747, “Highly active antimycobacterial derivatives of benzoxazine” (2010).
